# TRPC6 inhibitor = inhibitors of mouse TRPC6 channel; Q61143; actives 1.1% (n = 310,000); B-score at 10 µM; HEK293-TRPC6, membrane potential dye, ACh-evoked depolarization; hits give low values; AID 2553;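 active means B-score under library mean minus 3 SD, initial fluorescence not abnormally high, positive integrated signal ratio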;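 further: B-score derived from integrated fluorescence ratio over the kinetic read; more negative B-score means stronger inhibition of depolarization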
# TRPC6 act = activates the mouse TRPC6 cation channel; Q61143; HEK293-TRPC6 membrane potential dye fluorescence; hits give high values; B-score at 10 µM; actives 0.13% (n = 310,000);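 active means B-score of the integrated fluorescence ratio above library mean plus 3 SD, and starting fluorescence ratio within library mean plus 5 SD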;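 further: higher score means more depolarization so channel activation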
# TRPC4 PAM = allosterically enhances the mouse TRPC4 cation channel | HEK293 TRPC4beta/mu-opioid, DAMGO EC20, Fluo-4 Ca2+ flux; hits give high values | B-score at 10 µM | actives 0.42% (n = 310,000);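 active means B-score of calcium response area above 5 SD of library B-scores, with initial fluorescence ratio within 5 SD of library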;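 further: B-score of integrated fluorescence ratio over time as area under calcium response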
# Target sequence (Q9QUQ5 whole entry, looked up): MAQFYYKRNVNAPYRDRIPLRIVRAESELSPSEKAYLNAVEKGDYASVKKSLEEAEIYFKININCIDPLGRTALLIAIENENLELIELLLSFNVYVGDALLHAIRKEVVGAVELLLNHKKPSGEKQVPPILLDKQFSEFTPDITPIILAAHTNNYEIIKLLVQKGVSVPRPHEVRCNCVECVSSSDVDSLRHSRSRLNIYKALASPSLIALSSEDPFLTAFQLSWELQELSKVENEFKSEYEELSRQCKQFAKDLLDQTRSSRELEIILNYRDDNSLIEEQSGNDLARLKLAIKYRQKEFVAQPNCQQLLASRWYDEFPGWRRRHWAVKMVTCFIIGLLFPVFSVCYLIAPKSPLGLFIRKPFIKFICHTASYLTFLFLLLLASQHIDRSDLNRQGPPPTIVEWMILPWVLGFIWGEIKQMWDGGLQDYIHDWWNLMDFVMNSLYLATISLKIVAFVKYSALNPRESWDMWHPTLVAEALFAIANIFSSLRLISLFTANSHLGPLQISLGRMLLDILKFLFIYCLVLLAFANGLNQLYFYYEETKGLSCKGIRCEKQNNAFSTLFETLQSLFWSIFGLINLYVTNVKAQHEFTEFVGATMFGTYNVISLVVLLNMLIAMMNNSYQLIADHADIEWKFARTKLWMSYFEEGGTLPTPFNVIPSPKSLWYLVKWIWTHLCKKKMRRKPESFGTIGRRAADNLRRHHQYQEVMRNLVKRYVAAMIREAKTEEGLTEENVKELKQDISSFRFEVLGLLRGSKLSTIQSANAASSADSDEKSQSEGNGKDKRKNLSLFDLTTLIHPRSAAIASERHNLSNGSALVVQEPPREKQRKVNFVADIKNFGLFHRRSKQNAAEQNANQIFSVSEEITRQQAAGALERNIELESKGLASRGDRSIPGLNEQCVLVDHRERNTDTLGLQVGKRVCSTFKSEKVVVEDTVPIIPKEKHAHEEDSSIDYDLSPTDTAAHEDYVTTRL
# TRPC4 act = activators of mouse TRPC4 channel | HEK293 TRPC4beta/mu-opioid, Fluo4 calcium fluorescence; hits give high values | B-score at 10 µM | actives 0.49% (n = 310,000) | AID 2237;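 active means B-score above 5 SD of library B-scores, and initial fluorescence ratio not above library mean plus 5 SD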;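 further: positive B-score marks a calcium rise read as TRPC4 activation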
#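 Material: HEK293 stable line with TRPC4beta plus mu-opioid receptor; technique: Fluo4 calcium-sensitive dye fluorescence, kinetic, 1 Hz baseline; timing: Fluo4 dye loading 45 min at room temperature, 110 s recording; controls: assay buffer as low control, maximal DAMGO as high control; read-out: integrated baseline-normalised fluorescence ratio, converted to per-well B score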
# TRPC4 inh = blocks the mouse TRPC4 cation channel | HEK293 TRPC4beta/mu-opioid, DAMGO-evoked Fluo4 calcium flux; hits give low values | B-score at 10 µM | Q9QUQ5 | actives 0.39% (n = 300,000);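 active means B-score over 3 SD under the library average, no early fluorescence shift, positive overall ratio signal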
#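 Signal: kinetic Fluo4 fluorescence imaging of calcium influx. Material: stable TRPC4beta/mu-opioid receptor HEK293 cells. Probe or stimulus: DAMGO in two steps, submaximal then maximal.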
# TRPC4 spec 2 = second check of whether TRPC6 inhibitors also affect mouse TRPC4; shares compounds with TRPC6 inhibitor; actives 42% (n = 920); inhibition, % at 10 µM; HEK293 TRPC4/MOR, membrane potential dye fluorescence; channel activated by saturating DAMGO dose;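 active means compounds whose fluorescence signal differed from control wells by over 3 SD, either direction, in both duplicate plates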
# TRPC4 spec = mouse TRPC4 off-target activity of TRPC6 inhibitors; shares compounds with TRPC6 inhibitor; HEK293 TRPC4/mu-opioid, membrane potential fluorescence; activity change, negative = inhibition, % at 10 µM; actives 61% (n = 920); AID 2777;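 active means rise or fall in signal beyond 3 SD of buffer-only wells in both replicate plates, either sign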;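 further: integrated kinetic ratio of fluorescence range over baseline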
# HEK293 MPD ctr 2-1 = second counter-screen for TRPC6 inhibitors: parental HEK293 cells; shares compounds with TRPC6 inhibitor; parental HEK293 membrane potential dye fluorescence; maximal acetylcholine challenge after compound addition; signal change vs control, % at 10 µM; actives 31% (n = 920); AID 2779;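 active means membrane potential signal moving either way by over 3 SD of the maximum-effect control, in both duplicate plates, meaning non-specific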
# HEK293 MPD ctr-1 = parental HEK293 nonspecific activity of TRPC6 inhibitors. shares compounds with TRPC6 inhibitor. parental HEK293 membrane potential dye fluorescence. membrane potential signal change, % at 10 µM. actives 60% (n = 920);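 active means membrane potential signal shifting up or down by more than 3 SD of buffer-only wells, on both duplicate plates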
# HEK293 MPD ctr-2 = parental HEK293 nonspecific activity of TRPC6 modulators; shares compounds with TRPC6 inhibitor; membrane potential dye fluorescence; membrane potential signal change, % at 10 µM; actives 51% (n = 2,400);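 active means membrane potential signal moves up or down beyond 5 SD from buffer-only wells, on both duplicate plates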
# HEK293 MPD ctr 2-2 = second check of TRPC6 modulator effects in parental HEK293 cells. shares compounds with TRPC6 inhibitor. inhibition, % at 10 µM. actives 14% (n = 2,400). membrane potential dye fluorescence; after compound, maximal acetylcholine stimulation;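 active means membrane potential signal drops by more than 5 SD from the mean control signal, in both duplicate plates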;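 further: plate controls were acetylcholine ECmax control wells for no effect and buffer only wells for full effect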
# TRPC4/MOR mod = mouse TRPC4 off-target activity of TRPC6 modulators; shares compounds with TRPC6 inhibitor; HEK293 TRPC4/mu-opioid, membrane potential fluorescence; percent change from control (negative = decrease, positive = increase), % at 10 µM; actives 69% (n = 2,400);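 active means membrane potential signal moved up or down beyond 5 SD of buffer control wells, in both duplicate plates, actives on both sides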;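 further: plate controls were assay buffer wells for no effect and DAMGO maximal-effect wells for full effect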
# TRPC4/MOR inh 2 = mouse TRPC4 off-target activity of TRPC6 modulators, second screen; shares compounds with TRPC6 inhibitor; HEK293 TRPC4/mu-opioid, membrane potential dye fluorescence; stimulated with maximal-effect DAMGO; inhibition, % at 10 µM; actives 55% (n = 2,400); AID 488928;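 active means drop in membrane potential signal beyond 5 SD of the control wells in both duplicate plates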;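 further: TRPC4 counter screen for TRPC6 hits run under conditions tuned for TRPC6 not TRPC4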
# TRPC6 block conf = confirmation of mouse TRPC6 inhibitors; shares compounds with TRPC6 inhibitor; HEK293-TRPC6, membrane potential dye, ACh-evoked depolarization; inhibition, % at 10 µM; actives 43% (n = 3,300);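 active means fluorescence ratio falls more than 5 SD below the full-stimulation control mean, in both duplicate runs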;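 further: integrated fluorescence ratio of peak minus minimum over baseline after agonist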
# TRPC6 act conf = confirmation of mouse TRPC6 activators | shares compounds with TRPC6 inhibitor | HEK293-TRPC6 membrane potential dye fluorescence, FDSS | activation, % at 10 µM | actives 11% (n = 2,800) | AID 488961;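 active means ratio signal rise beyond 5 SD above unstimulated control wells' mean, seen in both duplicate runs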;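 further: plate controls were buffer EC0 wells for no effect and acetylcholine ECmax response for full effect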
# An asterisk follows results filed as active; i = inactive; / = not tested or not shown. The list is not random: actives were taken first. Their share in the collection is about 2.3%.
SMILES,TRPC6 inhibitor,TRPC6 act,TRPC4 PAM,TRPC4 act,TRPC4 inh,HEK293 MPD ctr-2,HEK293 MPD ctr 2-2,TRPC4/MOR mod,TRPC4/MOR inh 2,TRPC6 block conf,TRPC6 act conf,others
Cc1cc(NC(=O)CCC(=O)N(CC(=O)NC2CCCC2)c2ccc(F)c(Cl)c2)no1,i,i,i,i,i,/,/,/,/,/,/,
COc1ccc(S(=O)(=O)Nc2ccccc2C(=O)NCc2ccco2)cc1,i,i,i,i,i,/,/,/,/,/,/,
COc1ccc(Nc2cc(C)nc3ccccc23)cc1,-5.09*,i,i,i,-6*,-131.5%*,i,-21.0%*,48.5%*,i,i,
Cc1nc2ccc(S(=O)(=O)NCC(=O)NC(C)c3ccccc3)cc2s1 (stereo unspecified),i,i,i,i,i,/,/,/,/,/,/,
Cc1cccc(-n2ncc3c(N4CCC5(CC4)OCCO5)ncnc32)c1,i,i,i,i,i,/,/,/,/,/,/,
CC(NC(=O)c1ccc(S(=O)(=O)N(C)C)cc1)c1ccc(-n2ccnc2)cc1 (stereo unspecified),i,i,i,i,i,/,/,/,/,/,/,
Cc1c(OCC(=O)NCCN2CCOCC2)ccc2c3c(c(=O)oc12)CCC3,-5.15*,i,i,i,i,i,i,-14.0%*,i,i,i,
Cc1onc(-c2ccccc2)c1C(=O)N/N=C/c1ccc([N+](=O)[O-])s1,-8.16*,i,i,i,i,/,/,/,/,i,i,TRPC4 spec 2=i;TRPC4 spec=i;HEK293 MPD ctr 2-1=i;HEK293 MPD ctr-1=i
O=C(c1ccco1)N1CCCC(c2nc3c(nnn3Cc3cccc(Cl)c3)c(=O)[nH]2)C1 (stereo unspecified),-5.23*,i,i,i,i,i,i,17.0%*,i,50.5%*,i,
CC(C)(C)OC(=O)N1CCN(C(=O)[C@H](Cc2ccc(O)cc2)n2cc(CCO)nn2)CC1,i,i,i,i,i,/,/,/,/,/,/,
OC(C#CCN1CCCCCC1)(c1ccccc1)c1cccnc1 (stereo unspecified),-7.28*,i,i,i,i,/,/,/,/,63.4%*,/,TRPC4 spec 2=i;TRPC4 spec=3.4%*;HEK293 MPD ctr 2-1=8.5%*;HEK293 MPD ctr-1=4.8%*
CN(C)c1cc[n+](CC(=O)Nc2ccc(Oc3ccccc3)cc2)cc1,-6.27*,i,i,i,i,i,i,-10.5%*,i,i,i,
CCNC(=O)c1cc2c(=O)n3cccc(C)c3nc2n(CCc2ccccc2)c1=N,-7.38*,i,i,i,i,-141.0%*,73.5%*,-27.5%*,47.5%*,63.0%*,i,
COc1ccc(S(=O)(=O)N2CCCCCC2)cc1NC(=O)Cc1ccccc1F,-8.92*,16.3*,i,i,i,i,i,i,i,i,i,
CCCOP(=O)(c1ccc(N(C)C)cc1)C(O)c1ccc(N(C)C)cc1 (stereo unspecified),i,i,i,i,i,/,/,/,/,/,/,
N=c1oc2ccccc2cc1C(=O)NC1CCCCCC1,i,i,i,i,i,/,/,/,/,/,/,
CN(C)CCNS(=O)(=O)c1ccc(N2CCN(c3ccc(F)cc3)CC2)c([N+](=O)[O-])c1,-7.01*,i,i,i,i,/,/,/,/,51.8%*,i,TRPC4 spec 2=40.5%*;TRPC4 spec=-14.2%*;HEK293 MPD ctr 2-1=i;HEK293 MPD ctr-1=-278.0%*
Cc1cc(C)c(-n2nnnc2SCC(=O)c2cc3ccccc3o2)c(C)c1,i,i,i,i,i,/,/,/,/,/,/,
CCOc1ccccc1NC(=O)CCCNC(=O)c1ccc(Cl)cc1,i,i,i,i,i,/,/,/,/,/,/,
O=C(NNc1ccc(C(F)(F)F)cc1[N+](=O)[O-])c1ccc(NS(=O)(=O)c2ccc(F)cc2)cc1,-5.39*,i,i,i,i,-112.5%*,i,-25.5%*,62.0%*,63.5%*,i,
CCn1c(SC)nnc1C1CCN(CC(=O)Nc2ccccc2N2CCOCC2)CC1,-5.38*,i,i,i,i,i,i,i,i,i,i,
Cc1ccc(-c2nnc(CSc3nc(C(C)C)nc4sc(C)c(C)c34)o2)cc1,-5.55*,i,i,i,i,i,i,i,i,i,i,
Cc1cc(N2CCOCC2)c2c(N)cc(C)c(C)c2n1,-10.7*,i,i,i,i,-357.0%*,87.0%*,-54.5%*,54.0%*,58.5%*,i,
Cc1nnc(NC(=O)c2cc(-c3ccncc3)nc3c(C)cccc23)s1,i,i,i,i,i,/,/,/,/,/,/,
CCn1c(/C=C/c2ccccc2)nc2ccccc21,i,i,i,i,i,/,/,/,/,/,/,
CCSc1nc(C)cc(Oc2ccc(=O)n(C)n2)n1,-8.6*,i,i,i,i,/,/,/,/,i,i,TRPC4 spec 2=i;TRPC4 spec=i;HEK293 MPD ctr 2-1=i;HEK293 MPD ctr-1=i
COc1ccc2c(OC)c3ccoc3nc2c1OC,-5.59*,i,i,i,i,i,i,i,i,i,/,
CN(Cc1ccc(F)cc1)S(=O)(=O)c1nnc(NC(=O)c2ccccc2Br)s1,i,16.9*,i,i,-6*,i,i,17.0%*,62.0%*,i,i,

# High-throughput results: PubChem, Johns Hopkins Ion Channel Center
